Screens as filed in PubChem.
Most compounds without a hit are left out; they make up all but 2.1% or so of the library.
aDG glyco act: increases alpha dystroglycan glycosylation; Pro5-aDG cells, alpha-DG glycosylation AlphaScreen (IIH6); 0% Pro5, 100% B10-LARGE cell signal; activation, % at 10 µM; 360,000 compounds, 0.22% hits; AID 624168;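 active means activation of at least 8% versus controls, or a plate z-score of at least 8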;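 further: Pro5 are CHO cells carrying HIG-tagged alpha-DG that lacks glycosylation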
UCH37 DUB inh: blocks the human deubiquitinase UCH37 | purified proteasome/UCH37, Ub-AMC cleavage fluorescence | inhibition, % (test concentration not listed) | 330,000 compounds, 0.33% hits;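 active means mean inhibition over replicate wells above about 20%, limit read from the data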;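 further: 0% = compound-free wells with enzyme and 100% = wells lacking proteasome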
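Assay system: Proteasome-bound UCH37. Buffer or medium: pH 7.4 Tris-HCl (50 mM) with ovalbumin, ATP-MgCl2, DTT. Incubation: 30 min preincubation with enzyme, 25 min cleavage at room temperature. Measured by: fluorescence, ex 355 nm, em 460 nm. Read-out basis: percent inhibition. Control set: wells without proteasome as full block, compound-free enzyme plus substrate as uninhibited.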
Cardio protect: myocardial damage modulation in H9c2 cells; H9c2 cardiomyocytes, H2O2 injury protection, ATPLite, 2 h; protection from H2O2 cell death, % at 20 µM; 360,000 compounds, 0.63% hits;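 active means compounds giving at least 50% protection of heart cells from peroxide-induced death in the single-dose screen, raw or plate-pattern-corrected value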;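 further: 0% = DMSO wells with peroxide and 100% = DMSO wells without peroxide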
Beta2AR agonist: agonists of human beta-2 adrenergic receptor inducing internalization; response, % (concentration not given with the values); 340,000 compounds, 0.43% hits; Am2.2-beta2AR cells, FAP receptor internalization, flow cytometry; AID 504454;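 active means response above a set limit, near 3 SD of response in nonfluorescent compounds, cut at about 42% in these data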
HKDC1 inh: HKDC1 (human) hexokinase inhibition | Q2TB90 | recombinant HKDC1, G6PDH/diaphorase resazurin coupled fluorescence | inhibition, % at 20 µM | 340,000 compounds, 0.16% hits;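 active means inhibition above about 35% when tested at 20 µM, limit read from the data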;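 further: plate controls were DMSO wells with enzyme for no effect and DMSO wells lacking enzyme for full effect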
Target sequence (Q2TB90 whole entry, looked up): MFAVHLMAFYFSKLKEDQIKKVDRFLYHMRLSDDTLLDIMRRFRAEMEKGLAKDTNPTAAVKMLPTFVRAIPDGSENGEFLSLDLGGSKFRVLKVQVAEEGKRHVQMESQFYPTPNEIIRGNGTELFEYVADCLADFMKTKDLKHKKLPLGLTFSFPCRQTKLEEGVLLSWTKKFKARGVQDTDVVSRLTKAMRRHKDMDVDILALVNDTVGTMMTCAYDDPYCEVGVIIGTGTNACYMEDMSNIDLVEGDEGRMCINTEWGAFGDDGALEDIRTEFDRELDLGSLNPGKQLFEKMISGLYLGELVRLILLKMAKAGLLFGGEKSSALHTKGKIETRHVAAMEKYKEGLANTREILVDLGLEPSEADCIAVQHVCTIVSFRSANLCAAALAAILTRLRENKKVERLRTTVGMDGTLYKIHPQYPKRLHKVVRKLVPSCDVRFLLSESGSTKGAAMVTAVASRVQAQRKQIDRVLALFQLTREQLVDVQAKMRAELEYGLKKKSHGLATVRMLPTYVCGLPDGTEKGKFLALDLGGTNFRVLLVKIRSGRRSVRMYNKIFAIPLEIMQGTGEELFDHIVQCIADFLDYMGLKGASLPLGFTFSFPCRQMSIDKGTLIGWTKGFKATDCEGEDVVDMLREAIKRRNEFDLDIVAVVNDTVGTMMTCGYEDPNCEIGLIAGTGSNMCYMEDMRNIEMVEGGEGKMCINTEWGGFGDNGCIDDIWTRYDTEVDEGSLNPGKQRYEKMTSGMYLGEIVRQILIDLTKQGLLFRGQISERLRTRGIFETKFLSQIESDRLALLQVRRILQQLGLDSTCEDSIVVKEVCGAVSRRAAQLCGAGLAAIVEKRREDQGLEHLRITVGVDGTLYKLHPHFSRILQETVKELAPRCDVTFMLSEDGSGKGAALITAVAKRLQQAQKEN
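System: Recombinant HKDC1 hexokinase | Amount: HKDC1 at 5 µg/mL | Reagent: Glucose with 1 mM ATP | Doses: Single 20 µM dose | Incubation: Reaction time 90 min, room temperature, protected from light | Signal: Coupled resazurin fluorescence, excitation 525 nm, emission 613 nm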
PfG6PD inh: PfG6PD (Plasmodium falciparum) enzyme inhibition | PfGluPho enzyme, NADPH resazurin-diaphorase fluorescence | inhibition, % at 20 µM | 350,000 compounds, 0.78% hits | AID 504690;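 active means inhibition reaching at least a set limit at 20 µM in the primary screen, cut at about 59% in these data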;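 further: 0% = DMSO wells with substrate and 100% = DMSO wells lacking glucose-6-phosphate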
An asterisk follows results filed as active; i = inactive; nt = no result given.

SMILES	aDG glyco act	UCH37 DUB inh	Cardio protect	Beta2AR agonist	HKDC1 inh	PfG6PD inh
COc1ccc(C=CC(=O)c2ccc3cc(OC)c(OC)cc3c2)cc1OC	0	nt	53*	nt	nt	29
Cc1cccc(NC(=O)COc2cccc3c2CCNC3=O)c1	0	nt	59*	nt	nt	9
O=C(CN1C(=O)/C(=C2/SC(=S)N(CCS(=O)(=O)O)C2=O)c2ccccc21)Nc1cccc(C(F)(F)F)c1	0	12	1	2	36*	16
CCCCn1c(=NC(=O)c2cccnc2)c(C#N)cc2c(=O)n3cccc(C)c3nc21	0	i	54*	12	2	12
Cc1cc(Br)c(OCc2ccc(C(=O)NN=C3CC(=O)CC(C)(C)C3)cc2)c(Br)c1	nt	-1	nt	nt	nt	nt
COc1ccc(Nc2nc(NCc3ccco3)nc(NN=Cc3ccccc3)n2)cc1	nt	-2	nt	nt	nt	nt
COc1cccc(-c2cc3nc(C)c(C)c(N4CCN(C(=O)c5ccoc5)CC4)n3n2)c1	0	nt	56*	nt	nt	19
COc1cc2c(cc1OC)CN(c1nc(-c3cccnc3)nc3ccccc13)CC2	0	-3	58*	-3	8	6
O=C(CN1CCN(S(=O)(=O)c2ccc(Br)cc2)CC1)c1ccc(O)c(O)c1	0	5	71*	-1	-4	-7
Cc1ccccc1C(=O)Nc1ccc(C(=O)NNC(=O)CCCOc2ccc(Cl)cc2Cl)cc1	0	-1	-5	1	-16	-8
CCNC(=S)N/N=C(\C)c1ccc(Cl)s1	0	nt	-2	-7	6	5
COc1cc(/C=C2\COC/C(=C\c3cc(OC)c(OC)c(OC)c3)C2=O)cc(OC)c1OC	0	5	14	43*	26	11
Cc1cc(C)n2nc(C(=O)NN=Cc3ccccc3Cl)nc2n1	nt	4	nt	nt	nt	nt
O=C(CN1CCN(Cc2ccccc2Cl)CC1)NN=Cc1cccs1	nt	7	nt	nt	nt	nt
O=C(NN=Cc1cc(Br)c(O)c(Br)c1O)c1cccnc1	nt	5	nt	nt	nt	nt
O=C(NCCCO)/C(=C/c1ccc(-c2cccc([N+](=O)[O-])c2)o1)NC(=O)c1ccccc1	0	22*	8	-14	-1	30
CC(C)(C)c1ccc(C2CC2C(=O)N/N=C\c2ccc[nH]2)cc1 (stereo not given)	9.1*	nt	-21	54*	20	5
COc1ccc(CNC(=O)C(c2cccs2)N(Cc2ccco2)C(=O)Cc2cccs2)cc1 (stereo not given)	0	-2	63*	6	2	20
CCOC(=O)C1=C(C)NC(C)=C(C(=O)OCCNC(=O)c2cccnc2)C1c1cccc([N+](=O)[O-])c1 (stereo not given)	0	10	69*	-19	5	10
COc1cc(/C=C2\CCC/C(=C\c3ccc(O)c(OC)c3)C2=O)ccc1O	0	10	42	43*	11	-2
Cc1onc(-c2ccccc2)c1C(=O)NN=Cc1ccc(Br)cc1	nt	5	nt	nt	nt	nt
O=c1[nH]c2ccccc2c2ccccc12	-1	2	71*	-6	2	11
CCOC(=O)CNS(=O)(=O)c1cc(-c2n[nH]c(=O)c3ccccc23)ccc1C	0	3	61*	9	2	12
Cc1cc(C)c(C#N)c(Cl)n1	0	1	-1	-4	14	4
C=CCn1c(CCNC(=O)c2cccs2)nnc1SCC(=O)Nc1cccc(C(C)=O)c1	0	3	11	-3	-10	-2
